In ChEMBL document CHEMBL1124542, “Cholecystokinin antagonists. Synthesis and biological evaluation of 3-substituted benzolactams” (J Med Chem, 1989) one finds ED50 and IC50 data, which are given here for 20 compounds.

The test system of one experiment is Mus musculus. Put plainly: Dose rquired to inhibit CCK-induced gastric emptying in mice p.o. The note with it: Stomach, po. The class given is functional. The method, boiled down: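 Antagonism of CCK-8-induced inhibition of gastric emptying, with gastric emptying followed using a charcoal meal. Test agents were given orally, and the ED50 was taken as the oral dose (mg/kg) that antagonized the CCK-8 effect.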

The target of experiment [1] is T1, Cholecystokinin receptor (Rattus norvegicus, UniProt P30551+P30553).
T1 sequence (P30551 whole entry): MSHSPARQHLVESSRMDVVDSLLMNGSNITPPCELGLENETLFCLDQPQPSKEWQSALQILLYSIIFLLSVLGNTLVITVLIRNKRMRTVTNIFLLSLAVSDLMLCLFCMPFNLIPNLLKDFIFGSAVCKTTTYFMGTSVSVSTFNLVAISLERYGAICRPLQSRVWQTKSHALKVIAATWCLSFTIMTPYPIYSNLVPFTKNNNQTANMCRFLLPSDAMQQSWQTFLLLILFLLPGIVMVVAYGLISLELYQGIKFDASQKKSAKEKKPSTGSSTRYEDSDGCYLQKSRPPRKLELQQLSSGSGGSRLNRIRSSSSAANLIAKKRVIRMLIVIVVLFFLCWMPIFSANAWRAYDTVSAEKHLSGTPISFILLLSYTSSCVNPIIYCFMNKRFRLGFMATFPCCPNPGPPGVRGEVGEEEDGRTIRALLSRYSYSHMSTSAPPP
T1 sequence (P30553 whole entry): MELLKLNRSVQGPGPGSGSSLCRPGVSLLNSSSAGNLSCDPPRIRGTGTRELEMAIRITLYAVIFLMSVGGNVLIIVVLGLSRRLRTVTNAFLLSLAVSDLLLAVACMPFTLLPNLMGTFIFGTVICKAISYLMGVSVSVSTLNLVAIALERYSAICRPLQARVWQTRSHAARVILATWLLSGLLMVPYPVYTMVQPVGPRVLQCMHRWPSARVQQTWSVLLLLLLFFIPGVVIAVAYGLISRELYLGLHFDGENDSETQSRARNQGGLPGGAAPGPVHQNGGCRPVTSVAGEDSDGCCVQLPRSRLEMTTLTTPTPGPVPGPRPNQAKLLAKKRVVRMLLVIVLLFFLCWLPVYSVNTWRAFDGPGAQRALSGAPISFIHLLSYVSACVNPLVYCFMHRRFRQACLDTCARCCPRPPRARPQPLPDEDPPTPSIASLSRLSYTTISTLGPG
The experiment in a line: Inhibition of [125I]-CCK-8 binding to CCK receptors in rat pancreatic tissue.

For experiment [2], the target named is T1, Cholecystokinin receptor. The experiment in a line: Half-maximal inhibition of binding of [125I]CCK-8 to Cholecystokinin receptor in rat pancreatic tissue.

Regarding `CN1C(=O)[C@@H](NC(=O)c2cc3ccccc3[nH]2)N=C(c2ccccc2)c2ccccc21` [DEVAZEPIDE], the ED50 in the experiment on Mus musculus turned out to be 0.04 mg/kg.
Regarding `CC(C)(C)OC(=O)CN1C(=O)C(NC(=O)CCc2c[nH]c3ccccc23)CCc2ccccc21` (configuration not stated), the IC50 on Cholecystokinin receptor [1] was found to be 2 µM.
On Cholecystokinin receptor [1], `CCOC(=O)CN1C(=O)C(NC(=O)c2cc3ccccc3[nH]2)CCc2ccccc21` (configuration not stated) came in with an IC50 of 0.11 µM.
The compound `O=C(NC1CCc2ccccc2N(Cc2ccccc2)C1=O)c1cc2ccccc2[nH]1` (configuration not stated) returned an IC50 on Cholecystokinin receptor [1] of 0.035 µM.
The compound `CC(C)(C)OC(=O)CN1C(=O)C(NC(=O)c2ccc3ccccc3c2)CCc2ccccc21` (configuration not stated) yielded an IC50 at Cholecystokinin receptor [2] of 0.0075 µM.
`CC(C)(C)OC(=O)CN1C(=O)C(NC(=O)c2ccc(Cl)cc2)CCc2ccccc21` (configuration not stated) gave an IC50 on Cholecystokinin receptor [1] of 0.13 µM.
In the case of `CC(C)(C)OC(=O)CN1C(=O)C(NC(=O)c2ccccc2)CCc2ccccc21` (configuration not stated), at Cholecystokinin receptor [2], the IC50 was 2.1 µM.
On Cholecystokinin receptor [1], `CC(C)(C)OC(=O)CN1C(=O)C(NC(=O)c2ccc(Cl)c(Cl)c2)CCc2ccccc21` (configuration not stated) showed an IC50 of 0.028 µM.
Turning to `CC(C)(C)OC(=O)CN1C(=O)[C@@H](NC(=O)c2cc3ccccc3[nH]2)CCc2ccccc21`, the IC50 on Cholecystokinin receptor [1] was 0.2 µM.
In turn, `CC(C)(C)OC(=O)CN1C(=O)C(NC(=O)c2cc3ccccc3[nH]2)Cc2ccccc21` (configuration not stated) showed an IC50 on Cholecystokinin receptor [1] of 0.2 µM.
The compound `CC(C)(C)OC(=O)CN1C(=O)C(NC(=O)c2cc3ccccc3[nH]2)CCCc2ccccc21` (configuration not stated) gave an IC50 at Cholecystokinin receptor [1] of 0.06 µM.
In the case of `CC(C)(C)OC(=O)CN1C(=O)[C@H](NC(=O)c2ccc3ccccc3c2)CCc2ccccc21`, in the experiment on Mus musculus, it took a dose of 6.8 mg/kg to reach the 50% effect level (ED50). At Cholecystokinin receptor [1], this compound showed an IC50 of 0.0042 µM.
`CN1C(=O)C(NC(=O)c2ccc3ccccc3c2)CCc2ccccc21` (configuration not stated) yielded an IC50 at Cholecystokinin receptor [2] of 6.8 µM.
`CN(C)c1ccc(C(=O)NC2CCc3ccccc3N(CC(=O)OC(C)(C)C)C2=O)cc1` (configuration not stated): on Cholecystokinin receptor [2], the IC50 came out at 50 µM.
At Cholecystokinin receptor [2], `CC(C)(C)OC(=O)CN1C(=O)C(NCc2ccc3ccccc3c2)CCc2ccccc21` (configuration not stated) came in with an IC50 of 0.004 µM.
Still for that read-out and setting: for `CC(C)(C)OC(=O)CN1C(=O)C(NC(=O)Cc2ccc3ccccc3c2)CCc2ccccc21` (configuration not stated) the value was 2.7 µM.
With `CC(C)(C)OC(=O)CN1C(=O)C(NC(=O)c2cc3ccccc3[nH]2)CCc2ccccc21` (configuration not stated), the ED50 in the experiment with Mus musculus amounted to 2.6 mg/kg. For the same compound, the IC50 on Cholecystokinin receptor [1] amounted to 0.007 µM.
Turning to `O=C(O)CN1C(=O)C(NC(=O)c2ccc3ccccc3c2)CCc2ccccc21` (configuration not stated), the 50% inhibitory concentration (IC50) at Cholecystokinin receptor [2] is 2.3 µM.
On Cholecystokinin receptor [1], `CC(C)(C)OC(=O)CN1C(=O)C(N)CCc2ccccc21` (configuration not stated) had an IC50 of 100 µM.
With `CC(C)(C)OC(=O)CN1C(=O)[C@H](NC(=O)c2cc3ccccc3[nH]2)CCc2ccccc21`, at Cholecystokinin receptor [1], the IC50 came to 0.003 µM.
